Screening data deposited in PubChem BioAssay by several laboratories.
Only some compounds are listed: those with a hit (about 4.4% of all), similar ones and a draw of the others.
Tb MetRS inh: T. brucei MetRS inhibitors, primary screen, biochemical, luminescence. methionyl-tRNA synthetase (Trypanosoma brucei brucei). purified T. brucei MetRS, ATP depletion, Kinase-Glo luminescence. inhibition, % at 11.9 µM. 360,000 tested, 0.4% active;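 active = inhibition above a per-plate cutoff of the control wells' mean inhibition plus 3 SD, cut at about 5.5% in these data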;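 also: 0% = DMSO wells median and 100% = median of wells with control inhibitor compound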
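Material – parasite MetRS enzyme · Medium – HEPES-MgCl2-KCl buffer plus DTT, spermine, BSA, pyrophosphatase · Reagent – ATP, methionine and E. coli bulk tRNA substrates · Times – 15 min enzyme-compound preincubation, 2 h reaction, 10 min detection, 25 °C · Measured by – luminescence of leftover ATP · Evaluation – percent inhibition relative to median high and low control wells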
MsrA inhibitor: bovine MsrA enzyme inhibitors, primary screen, biochemical, absorbance, HTS. Methionine sulfoxide reductase A (Bos taurus). purified bovine MsrA, absorbance read-out. inhibition, % at 15.5 µM. 360,000 tested, 0.75% active. AID 651718, 2012; in the data active = inhibition above about 4.5%;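 also: 0% = vehicle wells with enzyme and 100% = reference inhibitor wells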
HTR2A ag: mouse Htr2a agonists via beta-arrestin recruitment, primary screen, cell-based, luminescence. 5-hydroxytryptamine receptor 2A (Mus musculus), P35363. CHO-K1 mHTR2A beta-arrestin complementation; percent of 30 µM serotonin response. activation, % at 7.6 µM. 360,000 tested, 0.66% active. AID 624169, 2012;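 active = activation above a run cutoff, the mean activation of all tested compounds plus 3 SD, cut at about 14% in these data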;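 also: 0% = plate median of compound wells and 100% = 30 µM serotonin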
Target sequence (P35363 whole entry, looked up): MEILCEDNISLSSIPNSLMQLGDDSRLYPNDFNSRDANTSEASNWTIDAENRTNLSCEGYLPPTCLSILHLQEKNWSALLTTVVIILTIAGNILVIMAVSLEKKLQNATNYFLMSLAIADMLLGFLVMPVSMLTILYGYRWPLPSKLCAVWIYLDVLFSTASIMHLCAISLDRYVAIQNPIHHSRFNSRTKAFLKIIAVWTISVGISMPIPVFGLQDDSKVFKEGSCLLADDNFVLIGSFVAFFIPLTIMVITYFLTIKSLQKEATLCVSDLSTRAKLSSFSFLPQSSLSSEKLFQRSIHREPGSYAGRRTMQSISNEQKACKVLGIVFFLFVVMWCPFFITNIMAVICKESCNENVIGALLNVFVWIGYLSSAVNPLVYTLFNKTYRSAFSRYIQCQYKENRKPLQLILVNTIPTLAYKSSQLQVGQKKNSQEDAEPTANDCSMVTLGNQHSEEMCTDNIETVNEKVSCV
MsrA act: bovine MsrA enzyme activators, primary screen, biochemical, absorbance, HTS | purified bovine MsrA, absorbance read-out | 360,000 tested, 0.3% active | AID 602163, 2012 | activation, % at 10.6 µM | Methionine sulfoxide reductase A (Bos taurus); in the data active = activation above about 7.5%;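 also: 0% = vehicle and 100% = reference activator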
AI-2 QS modul: Vibrio harveyi AI-2 quorum sensing modulators, primary screen, JMH597 strain, luminescence/OD600 ratio. Vibrio harveyi JMH597 AI-2 luminescence/OD600 ratio, 9 h; stronger effect = lower value; strain lacks LuxN and CqsS sensors; 0 = neutral-control median. activity change, % at 7.5 µM. 300,000 tested, 0.4% active. AID 2094, 2009; in the data active = activity change below about -75%, passing the limit was not always enough;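 also: luminescence divided by OD600 gain over 9 h not by final OD600 alone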
AHR activator: AHR activators, primary screen, cell-based, luminescence, luciferase reporter, human. AHR-responsive luciferase reporter cells. activation, % at 5 µM. 320,000 tested, 2.5% active. AID 2796, 2010; in the data active = activation above about 47%;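 also: 0% = vehicle wells and 100% = reference agonist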
Tb MetRS conf: T. brucei MetRS inhibitors, confirmation, biochemical, luminescence; shares compounds with Tb MetRS inh; T. brucei MetRS enzyme, luminescence (ATP depletion); inhibition, % at 11.9 µM; 1,400 tested, 93% active; AID 624412, 2012; in the data active = inhibition above about 7%
Jurkat cytotox: Jurkat T cell cytotoxicity, cytotoxicity control for T. brucei MetRS inhibitor project, luminescence, high throughput | shares compounds with Tb MetRS inh | Jurkat cells viability, ATP luminescence | inhibition, % at 8.3 µM | 1,400 tested, 12% active; in the data active = inhibition above about 15%;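 also: 0% = vehicle and 100% = reference inhibitor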
Tb MetRS inh FP: T. brucei MetRS inhibitors, orthogonal assay for T. brucei MetRS inhibitor project, biochemical, fluorescence polarization; shares compounds with Tb MetRS inh; purified T. brucei MetRS; inhibition, % at 11.9 µM; 1,400 tested, 44% active; AID 651607, 2012; in the data active = inhibition above about 17%;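 also: 0% = vehicle wells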
Active calls of the source: *; . = no result shown.

SMILES	Tb MetRS inh	MsrA inhibitor	HTR2A ag	MsrA act	AI-2 QS modul	AHR activator	Tb MetRS conf	Jurkat cytotox	Tb MetRS inh FP
O=C(Nc1ccc(Cl)c(Cl)c1)OCCNC(=O)c1cccc(Cl)c1	40*	0	-4	-5	-5	15	58*	5	35*
NC(=NCCc1c[nH]c2ccccc12)NC(=O)c1ccc(Cl)cc1	29*	1	-5	-12	19	10	35*	2	16
COc1ccc(OCC2CN(C3CCCC3)S(=O)(=O)CCO2)cc1 (centres undefined)	.	-1	.	.	.	.	.	.	.
Cc1ccc(C)c(C(=O)OCC(=O)N(C)c2ccccc2)c1	0	1	1	-2	27	-1	.	.	.
CCOC(=O)Cc1nnc(NC(=O)Nc2ccccc2)s1	16*	0	-4	0	28	6	23*	8	15
C#Cc1ccc([C@@H]2C=C(C(=O)NCc3nc4ccccc4[nH]3)O[C@H](OCC)[C@H]2CCCO)cc1	28*	0	-6	-1	15	11	51*	6	33*
O=C(CN1CCN(CCC(=O)Nc2ccccc2F)CC1)Nc1ccc(Cl)cc1	6.4*	1	-2	-17	0	2	-1	9	3
CS(=O)(=O)n1nc(-c2ccc(Cl)cc2)nc1SCc1ccccc1	6.7*	0	-7	-2	35	12	4	4	7
Cc1csc2ncnc(N3CCN(C(=S)Nc4ccc(C(F)(F)F)cc4)CC3)c12	0	0	-4	0	-3	3	.	.	.
Nc1c(NC(=O)CC[n+]2ccccc2)cccc1[N+](=O)[O-]	11*	0	5	2	6	7	18*	-4	2
COC(=O)C1=C(N)Oc2cc(C)n(Cc3ccco3)c(=O)c2C1c1cccc(Cl)c1 (centres undefined)	52*	0	0	-1	21	6	6	4	2
Cc1[nH]c2ccccc2c1C(=O)C(=O)N1CCN(c2cccc(Cl)c2)CC1	7.1*	2	5	-4	21	2	15*	-2	3
O=C1CC(SCCc2nc3ccccc3[nH]2)C(=O)N1c1ccc(F)c(Cl)c1 (centres undefined)	33*	0	-3	-1	19	1	54*	1	30*
OC(c1cccc(Cl)c1)c1nc(-c2ccoc2)cs1 (centres undefined)	0	0	5	-2	.	.	.	.	.
Brc1ccc(CN2CCN(c3ncc(Cc4ccccc4)cn3)CC2)cc1	.	2	.	.	.	.	.	.	.
N#C/C(C(=O)Nc1ccc(Cl)cc1)=C(/S)Nc1ccccc1	2	4	6	-4	2	-2	.	.	.
Cc1cc(C)c2[nH]c(=O)c(CN(CC3CCCO3)C(=S)Nc3ccccc3)cc2c1 (centres undefined)	0	-1	-4	-2	-12	9	.	.	.
COCCCN1C(=O)C(CC(=O)NCCc2ccccn2)CC(C(=O)N2CCCCCC2)=C1C (centres undefined)	0	-1	3	-2	.	.	.	.	.
Cc1nc2c3ccccc3nc(NNC(=O)CCC(=O)N3CCCC(C)C3)n2n1 (centres undefined)	1	0	5	-3	5	-2	.	.	.
Cc1cc(C)n(CCN(C)c2nc3nonc3nc2NC2CC2)n1	1	2	0	-4	24	1	.	.	.
O=c1[nH]c(-c2ccccc2)cn1C1CCN(Cc2ccc(-c3nc4ccccc4nc3-c3ccccc3)cc2)CC1	.	1	.	.	.	.	.	.	.
COc1ccc(-n2cc(CNCCCn3ccnc3)c(-c3cccc(F)c3)n2)cc1	16*	1	-6	-2	12	9	5	4	4
Cc1nc(NC(=O)CSc2ccc(-c3nc4ccccc4[nH]3)cn2)sc1C	19*	1	2	-4	2	42	36*	12	11
CCn1c(C)cc2c(c1=O)C(c1ccc3c(c1)OCO3)C(C#N)=C(N)O2 (centres undefined)	23*	-1	15*	-8	14	-1	2	4	3
O=C(CCCC1=NS(=O)(=O)c2ccccc2N1)OCc1ccc(Cl)cc1	20*	-1	-5	-5	-10	2	44*	2	14
SMILES	Tb MetRS inh	MsrA inhibitor	HTR2A ag	MsrA act	AI-2 QS modul	AHR activator	Tb MetRS conf	Jurkat cytotox	Tb MetRS inh FP
CC1CCCN(CCCOc2ccc(Cl)cc2Br)C1 (centres undefined)	11*	2	-6	-9	9	5	23*	9	4
COc1ccc(NC(=O)N(Cc2cc3cc(C)ccc3[nH]c2=O)CC2CCCO2)cc1 (centres undefined)	12*	1	1	-4	33	13	49*	12	17*
OC(COCc1cccs1)CN1CCN(c2ccccc2Cl)CC1 (centres undefined)	-1	0	-7	-2	9	18	.	.	.
Cc1nc(NC(=O)/C=C/c2ccco2)sc1C	-1	3	4	-11	6	10	.	.	.
O=C1CC(SCc2nc3ccccc3[nH]2)C(=O)N1c1cccc(Cl)c1 (centres undefined)	80*	0	-3	-3	13	10	91*	-1	61*
Cc1nnc(NC(=O)c2ccc3c(c2)OCO3)s1	-1	1	3	-8	11	39	.	.	.
O=C(CN(Cc1ccccc1)C1=NCCS1)c1ccc(Cl)cc1	25*	-1	-6	-10	14	1	42*	13	23*
O=C(CN1C2=NCCCN2c2ccccc21)c1ccc(Cl)cc1Cl	12*	1	-6	-2	1	59*	28*	12	13
CCCC(=O)Nc1nn(CC(C)C)c2nc3cc(C)ccc3cc12	-1	1	-3	-8	-3	5	.	.	.
O=C(N[C@H](C(=O)N1CCC[C@H]1C(=O)NC1CCCC1)C1CCCCC1)c1cccs1	.	0	.	.	.	.	.	.	.
Nc1ccn([C@@H]2O[C@H](C(=O)N[C@H](Cc3ccccc3)C(=O)N3CCSC3)[C@@H](O)[C@H]2O)c(=O)n1	.	0	.	.	.	.	.	.	.
c1ccc(CCNCc2ccco2)nc1	0	2	-1	-6	.	.	.	.	.
CCOc1ccc(CN2CCN(c3cc(C)nc4c5c(C)cc(C)nc5nn34)CC2)cc1	.	.	.	.	32	.	.	.	.
